Screens: PubChem, Sanford-Burnham Center for Chemical Genomics
LMPTP block: blocks human LMPTP phosphatase; P24666; AID 651560; recombinant LMPTP-A, OMFP fluorogenic substrate, fluorescence intensity; inhibition, % at 20 µM; 360,000 tested, 0.22% active;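 active = compounds that cut the enzyme signal by at least half of the control window in the single-dose screen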
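test system = LMPTP-A | amount = 0.625 nM LMPTP-A final | reagent = fluorogenic phosphatase substrate OMFP at 400 µM final | incubation = 50 min at room temperature | benchmarks = no-enzyme low control, uninhibited high control | medium = Bis-Tris pH 6.0, DTT, detergent | signal = fluorescence intensity of OMFP turnover product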
SUMO1 PPI mod: alters human SUMO1 binding to SIM partners | 360,000 tested, 0.33% active | inhibition, % at 20 µM | AID 602429 | SUMO1 binding to a labelled peptide, TR-FRET, 1 h; in the data active = inhibition above about 37%
STEP block: inhibitors of human striatal-enriched phosphatase STEP; recombinant STEP, OMFP fluorogenic substrate, fluorescence; 360,000 tested, 0.25% active; inhibition, % at 20 µM; P54829;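 active = inhibition at 20 µM, scaled per plate between control wells, above about 37%, limit read from the data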
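System: STEP (striatal-enriched tyrosine phosphatase) enzyme, cell-free; medium: Bis-Tris pH 6.0 buffer with DTT, detergent; dosing: 20 µM, 1% DMSO; times: reaction 20 min, ambient temperature; detection: fluorescence, 480/540 nm; read-out basis: normalized % inhibition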
SUMO HTRF inh: SUMOylation inhibition. HTRF SUMOylation assay, SAE1/SAE2 + UBC9, in vitro. inhibition, % at 35 µM. 290,000 tested, 0.36% active. AID 2006; in the data active = inhibition above about 50%, passing the limit was not always enough
Scp-1 inhibitor: Scp-1 (human) phosphatase inhibition; Q9GZU7; Recombinant Scp1, phosphopeptide, malachite green phosphate absorbance; inhibition, % at 20 µM; 340,000 tested, 0.88% active; AID 493091;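 active = inhibition above about 50% at 20 µM, limit read from the data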
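Incubation: 45 min enzyme reaction at room temperature / System: truncated SCP-1 phosphatase (76-261aa) / Reagent: Phospho 17-mer peptide substrate / Buffer or medium: Acidic Tris acetate buffer with magnesium and detergent / Signal: absorbance at 630 nm / Doses: one concentration, 20 µM, with 1.0% DMSO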
DNMT1 inh: inhibitors of human DNMT1 | 360,000 tested, 0.83% active | inhibition (reported as % activation of signal), % at 10 µM | DNMT1 molecular beacon, Hinp1I cleavage, fluorescence | P26358 | AID 588458; in the data active = inhibition above about 50%
Scp-1 conf: Scp-1 (human) inhibition, single-dose confirmed. AID 540281. 2,500 tested, 61% active. shares compounds with Scp-1 inhibitor. inhibition, % at 20 µM. recombinant SCP-1 catalytic domain, phosphate release, malachite green absorbance
Scp-1 MG ctr: interferes with malachite green readout, flagging false Scp-1 hits. 2,500 tested, under 10 active. Colorimetric interference counterscreen, malachite green absorbance 630 nm. apparent inhibition (interference), % at 20 µM. shares compounds with Scp-1 inhibitor;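 also: compounds added after enzyme reaction finished so only phosphate colour detection is probed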
Scp-1 Tm shift: binds human Scp-1, shifting its melting temperature; shares compounds with Scp-1 inhibitor; Recombinant SCP1, Sypro Orange thermal shift Tm; thermal shift relative to vanadate control, % at 40 µM; 1,500 tested, 25% active; AID 540329;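 active = substances whose mean melting-temperature shift, as a percentage of the reference inhibitor's shift, reaches about 5.3%, limit read from the data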
DNMT1 inh conf: DNMT1 inhibition confirmation, single concentration; shares compounds with DNMT1 inh; DNMT1 molecular beacon HinP1I cleavage, fluorescence; inhibition, % at 10 µM; 2,300 tested, 8% active; AID 602385;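 active = average inhibition of at least 30% in the single-concentration confirmation test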
Beacon interf: beacon fluorescence artifact counter-screen. DNMT1 molecular beacon spectral interference counterscreen, fluorescence 485/520. 2,300 tested, 1% active. activation (fluorescence interference), % at 10 µM. shares compounds with DNMT1 inh;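 active = activation of at least 30% at 10 µM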;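 also: DNMT1 catalytic domain with a HinP1I cleavage step and a FAM/dabcyl DNA beacon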
STEP conf: STEP (human) phosphatase inhibition, single concentration confirmation; shares compounds with STEP block; recombinant STEP, OMFP fluorogenic substrate, fluorescence; inhibition, % at 20 µM; 520 tested, 32% active; AID 623866; call rule not given here
Numbers stand for hits; - = inactive; . = not tested or not shown. Shown are actives, neighbours in structure and some others; about 1.9% of the full set was active somewhere.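 The calls were made as follows, unless noted: active = inhibition of at least 30% at 20 µM; inactive = the rest.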

SMILES	LMPTP block	SUMO1 PPI mod	STEP block	SUMO HTRF inh	Scp-1 inhibitor	DNMT1 inh	Scp-1 conf	Scp-1 MG ctr	Scp-1 Tm shift	DNMT1 inh conf	Beacon interf	STEP conf
O=C(N/N=C/c1cccc([N+](=O)[O-])c1)c1cc2ccccc2o1	-	-	63	-	51	94	-	-	.	-	-	-
Cc1ccc(S(=O)(=O)Nc2ccccc2C(=O)N2CCCCCC2)cc1	-	-	-	-	-	-	.	.	.	.	.	.
O=C(O)CSc1ncnc2c1sc1nc(-c3ccccc3)c3c(c12)CCC3	-	-	48	-	78	-	53	-	-	.	.	-
CN(CC(=O)Nc1cccc(F)c1)C(=O)Cn1cnc2c1c(=O)n(C)c(=O)n2C	-	-	-	.	-	-	.	.	.	.	.	.
Cc1cccc(NC(=O)C2CCN(C(=O)NCc3ccccc3)CC2)c1C	-	-	-	-	-	-	.	.	.	.	.	.
Cc1ccc(NC(=O)CN2C(=O)S/C(=C\c3ccc(OCC(=O)O)c(Br)c3)C2=O)cc1	-	-	71	-	72	-	58	-	-	.	.	61
O=C(CSc1nnc2c(n1)[nH]c1ccc(F)cc12)NCc1ccc(F)cc1	-	-	60	-	65	-	-	-	.	.	.	-
COc1ccc2cc(C(=O)Nc3ccc(Cl)cc3)sc(=O)c2c1OC	-	-	59	-	92	57	65	-	-	-	-	-
CC1CCN(C(=O)C(=O)Nc2sc3c(c2C(N)=O)CC(C)(C)OC3)CC1	-	-	-	-	-	-	.	.	.	.	.	.
O=C(/C=C/c1ccco1)N(Cc1cccc(F)c1)C1CCS(=O)(=O)C1 (stereo not drawn)	-	-	-	-	-	-	.	.	.	.	.	.
Cc1cc([N+](=O)[O-])nn1CCCC(=O)NC1CCCCC1	-	-	-	-	-	-	.	.	.	.	.	.
CC(=O)c1ccc(S(=O)(=O)Nc2cccc(-n3cnnn3)c2)cc1	-	-	97	-	77	100	65	-	-	-	-	99
CSc1nc2nc(Cl)c(Cl)nc2[nH]1	-	-	-	.	.	-	.	.	.	.	.	.
COc1ccc(S(=O)(=O)N2CCOCC2)cc1NC(=O)CSc1n[nH]c(C(C)C)n1	-	-	-	-	-	-	.	.	.	.	.	.
COc1ccc2cc(C(=O)Nc3ccc(F)cc3)sc(=O)c2c1OC	-	-	49	-	56	-	41	-	-	.	.	-
O=c1c2ccccc2sc2nc(C3CCCCC3)n(Cc3ccco3)c(=O)c12	-	-	-	-	-	-	.	.	.	.	.	.
N#C/C(=C\c1ccc(OC(=O)c2ccc(Br)s2)cc1)c1nc2ccccc2[nH]1	-	-	57	-	101	82	52	-	5.5	-	-	-
Cc1cc(N)n(-c2ccc(Oc3ccccc3)c(S(=O)(=O)O)c2)n1	-	-	43	-	75	-	60	-	-	-	-	-
N#C/C(=C\c1ccc(OC(=O)c2ccc(Cl)s2)cc1)c1nc2ccccc2[nH]1	-	-	71	-	99	83	74	-	-	-	-	25
Cc1ccc2oc(-c3cc(NC(=O)c4ncn[nH]4)ccc3O)nc2c1	-	-	78	-	85	-	81	-	-	.	.	-
O=C1NCCN1CCNS(=O)(=O)c1ccc(F)cc1	-	-	-	-	-	-	-	-	.	.	.	.
